Experimental data: ChEMBL document CHEMBL5360619
Calls of active or inactive are those of the source. The rule behind the calls is not given here.

What was measured:
[1] = system: Mycobacterium tuberculosis; experiment: Antimycobacterial activity against Mycobacterium tuberculosis Erdman harboring frameshift mutation in KatG at amino acid 6 assessed as reduction in colony forming units at 1 uM incubated for 13 days; assay type: functional, organism-based; conditions: time 13.0 day
Procedure, shortened: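 katG frameshift mutant grown to log phase in Sauton's medium, diluted to 5 × 10^7 CFU/mL, given 1 μM compound (imidazole salt in DMSO); IMD/DMSO vehicle controls. Incubated rolling at 37 °C. After 13 days, serial dilutions plated on 7H11 agar with ADC for CFU. Two experiments, each in duplicate; one-way ANOVA with Tukey's correction.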

[2] = system: Mycobacterium tuberculosis; experiment: Reversal of isoniazid resistance in Mycobacterium tuberculosis Erdman harboring frameshift mutation in KatG at amino acid 6 assessed as reduction in surviving bacteria by measuring reduction in colony forming units at 1 uM incubated for 13 days; assay type: functional, organism-based; conditions: time 13.0 day
[3] = system: Mycobacterium tuberculosis; experiment: Antimycobacterial activity against Mycobacterium tuberculosis Erdman harboring frameshift mutation in KatG at amino acid 6 assessed as reduction in colony forming units at […] incubated for 13 days (reference value: 9.07 x 10^9 CFU/mL); assay type: functional; conditions: dose 2.5 µg/ml; time 13 day

Compound	Activity [1]	Activity [2]	Activity [3]
O=C(O)C1CSc2c(C3CC3)c(-c3cc(-c4ccc5ccccc5c4)no3)cc(=O)n21.c1c[nH]cn1 (racemic)	inactive	Active	–
O=C(O)C1CSc2c(C3CC3)c(Cc3cccc4ccccc34)cc(=O)n21.c1c[nH]cn1 (racemic)	inactive	inactive	–
NNC(=O)c1ccncc1 [ISONIAZID]	–	–	8.09 10^8CFU/ml
